# Compounds with a hit are over-represented: about 2.3% of the library has one in this group of screens.
# TAAR1 ag – human TAAR1 agonists, primary screen, Fluo-8 calcium fluorescence, CHO RD-HGA16 cells | vehicle wells 0%, saturating PEA agonist 100% | activation, % at 3 µM | actives 0.99% (n = 360,000);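 active means activation above the mean activation of all test compounds in the run plus 3 SD, cut at about 38% in these data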
#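 System: CHO-derived RD-HGA16 cells with stable Gα16 and human TAAR1 / Times: 17-24 h plating, Fluo-8 75 min 37 °C, 30 min RT / Technique: calcium-sensitive Fluo-8 signal, excitation 470-495, emission 515-575 nm / Measure: % activation relative to PEA EC100 response / Benchmarks: DMSO and PEA EC100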
# TAAR1 antagonist – human TAAR1 antagonists, primary screen, Fluo-8 calcium fluorescence, CHO RD-HGA16 cells. antagonist. AID 624466, 2012. actives 1.5% (n = 360,000). inhibition, % at 3 µM. Trace amine-associated receptor 1 (Homo sapiens), Q96RJ0;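 active means inhibition above a per-plate cutoff, the mean inhibition of test compounds on that plate plus 3 SD, cut at about 49% in these data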
#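 Test system – hTAAR1-expressing CHO RD-HGA16 cells, Gα16-coupled · Reagent – β-PEA at EC80 concentration, post-compound challenge · Compound dosing – 3 µM, single point · Timing – 140 s kinetic read after compound, 140 s after agonist · Detection – Fluo-8 intracellular calcium dye fluorescence, real-time kinetic reads · Control set – DMSO and EC80 PEA controls · Repeats – n of 1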
# OXTR agonist – human OXTR agonists, primary screen, fluorescence, CHO-OTR cells, Fluo-8 calcium. Fluo-8 calcium fluorescence; normalized: DMSO 0%, oxytocin 100%. Oxytocin receptor (Homo sapiens), P30559. actives 0.32% (n = 320,000). activation, % at 3 µM;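 active means activation above the mean of all tested compounds plus 3 SD, cutoff set per screening run, cut at about 20% in these data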;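 further: peak over basal fluorescence ratio from a 100 s FLIPR kinetic read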
# OXTR potentiate – human OXTR potentiators, primary screen, fluorescence, CHO-OTR cells, Fluo-8 calcium; Oxytocin receptor (Homo sapiens), P30559; Fluo-8 calcium fluorescence, potentiator mode; 0% = oxytocin EC15, 100% = EC100; activation, % at 3 µM; actives 0.061% (n = 320,000); AID 2445, 2010;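 active means activation above that plate's cutoff, the mean activation of tested compounds plus 3 SD, cut at about 6.6% in these data, passing the limit was not always enough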
#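 assay system = CHO-OTR cells, human receptor | schedule = compound 6 min at room temperature before oxytocin, 100 s read | detection = Fluo-8 intracellular calcium fluorescence, ex 470-495, em 515-575 nm | evaluation = normalized max/min fluorescence ratio, % activation | control set = EC15 oxytocin alone as 0%, 75 nM oxytocin (EC100) as 100%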
# V1R ag counter – agonists of human V1a receptor, primary screen, counter-screen for OXTR agonist project, fluorescence, CHO-V1R cells. Vasopressin V1a receptor (Homo sapiens), P37288. Fluo-8 calcium fluorescence, agonist mode; 0% DMSO, 100% 3 nM vasopressin. activation, % at 3 µM. actives 0.25% (n = 320,000). AID 2797, 2010;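 active means activation above the mean activation of all tested compounds plus 3 SD, per screening run, cut at about 20% in these data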;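 further: signal is peak over basal fluorescence ratio across a 100 second FLIPR read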
# Target sequence (P37288 whole entry, looked up): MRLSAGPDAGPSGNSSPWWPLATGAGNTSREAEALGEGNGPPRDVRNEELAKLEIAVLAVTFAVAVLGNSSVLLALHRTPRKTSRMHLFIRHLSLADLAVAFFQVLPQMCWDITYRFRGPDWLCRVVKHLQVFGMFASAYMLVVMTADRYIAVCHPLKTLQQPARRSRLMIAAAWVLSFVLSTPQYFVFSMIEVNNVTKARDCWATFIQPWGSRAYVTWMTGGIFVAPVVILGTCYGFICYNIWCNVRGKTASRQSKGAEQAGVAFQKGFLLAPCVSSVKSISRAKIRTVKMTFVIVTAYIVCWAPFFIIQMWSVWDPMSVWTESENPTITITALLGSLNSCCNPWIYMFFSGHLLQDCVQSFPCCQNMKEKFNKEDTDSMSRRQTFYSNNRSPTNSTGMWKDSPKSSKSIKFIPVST
# nonsel antag count – nonselective antagonists in TAAR1 counter-screen cells, counter-screen for hTAAR1 antagonist project, cell-based, fluorescence, calcium | shares compounds with TAAR1 antagonist | inhibition, % at 3 µM | counterscreen cell line, antagonist mode | AID 651780, 2012 | actives 77% (n = 2,400); in the data active means inhibition above about 22%;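 further: CHO-Ga16 host cells stimulated with ATP at an EC80 level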
# TAAR1 ant conf – human TAAR1 antagonists, retest of hits, confirmation, cell-based, fluorescence. shares compounds with TAAR1 antagonist. TAAR1-expressing cells, fluorescence antagonist read-out. inhibition, % at 3 µM. actives 40% (n = 2,400). AID 651785, 2012; in the data active means inhibition above about 49%;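 further: CHO-Ga16 host cells challenged with agonist PEA near its EC80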
# Ga16 ag counter – calcium activation in Ga16-expressing cells, counter-screen for TAAR1 antagonist project, cell-based, fluorescence. agonist counterscreen. shares compounds with TAAR1 antagonist. actives 18% (n = 2,400). activation, % at 3 µM; in the data active means activation above about 12%
# TAAR1 ag counter – TAAR1 activation by candidate antagonists – cell-based, fluorescence, counter-screen for TAAR1 antagonist project. shares compounds with TAAR1 antagonist. actives 2% (n = 2,400). activation, % at 3 µM. hTAAR1 cell line, agonist mode. AID 651955, 2012; in the data active means activation above about 37%;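 further: CHO cells stably expressing TAAR1 with calcium dye readout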
# Hits are given with their value; i = inactive; nt = no result shown.
SMILES,TAAR1 ag,TAAR1 antagonist,OXTR agonist,OXTR potentiate,V1R ag counter,nonsel antag count,TAAR1 ant conf,Ga16 ag counter,TAAR1 ag counter
Fc1ccc(COc2ccccc2CNCc2ccncc2)cc1,i,i,i,i,i,nt,nt,nt,nt
COc1ccc(CCNC2=C(Cl)C(=O)N(CCc3ccc(OC)c(OC)c3)C2=O)cc1OC,i,74,i,i,i,44,60,i,i
CC1(C)N=C(SCC(=O)Nc2ccc(Cl)cc2)C(c2ccc(Cl)cc2)=N1,i,68,i,i,i,27,i,i,i
CCN=C1SC(CC(=O)Nc2ccc(C(F)(F)F)cc2)C(=O)N1CC (centres undefined),i,77.3,i,i,i,38.0,64.5,12.6,i
Oc1ccc(N=Nc2ccc3c(c2)OCCO3)c2cccnc12,i,83.5,i,i,i,31.9,i,i,i
O=C1NC[C@H](c2ccccc2)OC(=O)[C@H](Cc2ccc(F)cc2)C/C=C\C[C@@H]1CC(=O)N(CCO)Cc1ccccc1,i,77.2,i,i,i,31.6,i,i,i
CC1(C(=O)OCC(=O)NCCNC(=O)COC(=O)C2(C)CC2(Cl)Cl)CC1(Cl)Cl (centres undefined),i,i,i,i,i,nt,nt,nt,nt
COc1ccc(NC(=O)C(c2ccncc2)n2c(=O)c(-c3ccccc3)nc3ccccc32)cc1 (centres undefined),i,i,nt,nt,nt,nt,nt,nt,nt
COC(=O)C(c1ccccc1)C(CC(=O)c1ccccc1)c1ccccc1 (centres undefined),i,76,nt,nt,nt,i,i,i,i
C[C@@H]1ON(C)[C@H]2C[C@H]3c4cc(-c5ccccc5)ccc4CCN3C[C@@H]12,i,i,nt,nt,nt,nt,nt,nt,nt
C=CCn1c(SCC(=O)N(CC)CC)nc(O)cc1=O,i,i,i,i,i,nt,nt,nt,nt
COc1ccc(S(=O)(=O)N(CC(=O)Nc2ccc3c(c2)OCO3)c2ccccc2OC)cc1,i,69,i,i,i,27,56,i,i
Cc1ccc(Cn2c(N)nc3ccccc32)cc1,i,i,i,i,i,nt,nt,nt,nt
CCCN1CCN(CCCNC(=O)CN2C(=O)c3cccnc3Oc3ccc(C)cc32)CC1,i,i,i,i,i,nt,nt,nt,nt
O=c1oc2ccccc2c2c1ccc1ccccc12,i,i,nt,nt,nt,nt,nt,nt,nt
COC(=O)[C@]1(Sc2ccc(C)cc2)CC(=O)N[C@@H]1c1ccccc1,i,i,nt,nt,nt,nt,nt,nt,nt
CCC1S/C(=N/N=C/c2ccco2)N(Cc2ccccc2)C1=O (centres undefined),i,i,i,i,i,nt,nt,nt,nt
O=C(c1ccc(NS(=O)(=O)c2ccc(F)cc2)cc1)N1CCCCC1,i,i,i,i,i,nt,nt,nt,nt
COc1ccc(C(=O)Oc2cccc(Nc3ncnc4ccccc34)c2)cc1OC,i,69,i,i,i,43,54,12,i
Cc1ccc(C)c(Cn2cnc3c(nnn3-c3ccc(F)cc3)c2=O)c1,i,71.7,i,i,i,i,i,i,i
Cc1c(Cl)cc(C(C)C)c(O)c1CN1CCOCC1,i,i,nt,nt,nt,nt,nt,nt,nt
COc1ccc(NS(=O)(=O)c2ccc3c(c2)NC(=O)CC(=O)N3)cc1OC,i,i,i,i,i,nt,nt,nt,nt
COc1ccccc1OCC(=O)Nc1nc(-c2ccc(S(=O)(=O)N3CCOCC3)cc2)cs1,i,i,i,i,i,nt,nt,nt,nt
COc1cc(C)ccc1OCc1cc(C(=O)N2C[C@H]3CC[C@H]2C3)no1,i,102,i,i,i,i,i,i,i

# Screening data as filed in PubChem.
